ChEMBL document CHEMBL3124904, “Second-generation derivatives of the eukaryotic translation initiation inhibitor pateamine A targeting eIF4A as potential anticancer agents” (Bioorg Med Chem, 2014)
Active and inactive are the calls of the source. No cut-off for these calls is given here.

How the values were obtained:
[1] = Selectivity ratio of IC50 for MEF to IC50 for human SK-MEL-2 cells; format: cell-based; conditions: mouse (MEF) and human (SK-MEL-2 cells), MEF and SK-MEL-2 cells; read-out: Ratio IC50
[2] = Half life in RPMI media at 10 uM by HPLC analysis; format: physicochemical
In short: (§1)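 Compound added from DMSO stock to pre-heated RPMI 1640 (1.8 mL) plus 0.2 mL human AB male serum or FBS, or to 2 mL RPMI alone, at final 1 or 10 μM. Samples analysed by HPLC at pH 9.5 (formic acid/ammonia in acetonitrile/water), with conversion taken from the substrate/internal standard peak ratio. Run in triplicate; half-lives ± SD.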

[3] = Antiproliferative activity against BAEC assessed as DNA synthesis level after 24 hrs by thymidine incorporation assay; conditions: Bos taurus
In short: (§2)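 Cells kept at 37 °C, 5% CO2 with penicillin-streptomycin and 10% FBS. Adherent lines seeded at 2000 cells/well and left to recover overnight; Jurkat seeded at 5000 cells/well with no recovery period. Compound added in DMSO (0.1% final, vehicle-only control) at 0.001–100 nM over 10 wells. DNA synthesis read out after 24 h. Mean IC50 from at least 3 independent assays.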

[4] = Half life in RPMI media at 1 uM by HPLC analysis in presence of human blood serum; format: ADME; in short: as §1
SK-MEL-2 [5] = assay: Selectivity ratio of IC50 for human SK-MEL-2 cells in presence of 5% FBS to IC50 for human SK-MEL-2 cells in presence of 10% FBS; format: functional
HeLa = assay: Antiproliferative activity against human HeLa cells assessed as DNA synthesis level after 24 hrs by thymidine incorporation assay; format: functional, cell-based; in short: as §2
[6] = Half life in RPMI media at 1 uM by HPLC analysis; format: physicochemical; in short: as §1
Oryctolagus cuniculus = organism: Oryctolagus cuniculus; assay: Inhibition of cap-independent HCV-IRES-induced translation in rabbit reticulocyte lysate at 500 nM after 1.5 hrs by luciferase reporter gene assay; format: functional
In short: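 Capped bicistronic reporter mRNA: cap-dependent firefly luciferase first cistron, HCV IRES-driven Renilla second cistron. Transcribed in vitro with SP6 from the BamHI-linearised plasmid. 200 ng RNA translated in rabbit reticulocyte lysate with 70 mM KCl, 2 mM DTT, RNasin and compound in DMSO (5% v/v final), 30 °C for 1.5 h. Dual luciferase readout. Duplicates, 4 independent assays, mean IC50 by curve fit.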

HaCaT = assay: Antiproliferative activity against human HaCaT cells assessed as DNA synthesis level after 24 hrs by thymidine incorporation assay; format: functional, cell-based; in short: as §2
[7] = molecular target: T1, DNA polymerase alpha catalytic subunit (Homo sapiens, UniProt P09884); assay: Inhibition of DNA polymerase-alpha (unknown origin) assessed as incorporation of Br(d)UTP by colorimetric analysis
T1 sequence (P09884 whole entry): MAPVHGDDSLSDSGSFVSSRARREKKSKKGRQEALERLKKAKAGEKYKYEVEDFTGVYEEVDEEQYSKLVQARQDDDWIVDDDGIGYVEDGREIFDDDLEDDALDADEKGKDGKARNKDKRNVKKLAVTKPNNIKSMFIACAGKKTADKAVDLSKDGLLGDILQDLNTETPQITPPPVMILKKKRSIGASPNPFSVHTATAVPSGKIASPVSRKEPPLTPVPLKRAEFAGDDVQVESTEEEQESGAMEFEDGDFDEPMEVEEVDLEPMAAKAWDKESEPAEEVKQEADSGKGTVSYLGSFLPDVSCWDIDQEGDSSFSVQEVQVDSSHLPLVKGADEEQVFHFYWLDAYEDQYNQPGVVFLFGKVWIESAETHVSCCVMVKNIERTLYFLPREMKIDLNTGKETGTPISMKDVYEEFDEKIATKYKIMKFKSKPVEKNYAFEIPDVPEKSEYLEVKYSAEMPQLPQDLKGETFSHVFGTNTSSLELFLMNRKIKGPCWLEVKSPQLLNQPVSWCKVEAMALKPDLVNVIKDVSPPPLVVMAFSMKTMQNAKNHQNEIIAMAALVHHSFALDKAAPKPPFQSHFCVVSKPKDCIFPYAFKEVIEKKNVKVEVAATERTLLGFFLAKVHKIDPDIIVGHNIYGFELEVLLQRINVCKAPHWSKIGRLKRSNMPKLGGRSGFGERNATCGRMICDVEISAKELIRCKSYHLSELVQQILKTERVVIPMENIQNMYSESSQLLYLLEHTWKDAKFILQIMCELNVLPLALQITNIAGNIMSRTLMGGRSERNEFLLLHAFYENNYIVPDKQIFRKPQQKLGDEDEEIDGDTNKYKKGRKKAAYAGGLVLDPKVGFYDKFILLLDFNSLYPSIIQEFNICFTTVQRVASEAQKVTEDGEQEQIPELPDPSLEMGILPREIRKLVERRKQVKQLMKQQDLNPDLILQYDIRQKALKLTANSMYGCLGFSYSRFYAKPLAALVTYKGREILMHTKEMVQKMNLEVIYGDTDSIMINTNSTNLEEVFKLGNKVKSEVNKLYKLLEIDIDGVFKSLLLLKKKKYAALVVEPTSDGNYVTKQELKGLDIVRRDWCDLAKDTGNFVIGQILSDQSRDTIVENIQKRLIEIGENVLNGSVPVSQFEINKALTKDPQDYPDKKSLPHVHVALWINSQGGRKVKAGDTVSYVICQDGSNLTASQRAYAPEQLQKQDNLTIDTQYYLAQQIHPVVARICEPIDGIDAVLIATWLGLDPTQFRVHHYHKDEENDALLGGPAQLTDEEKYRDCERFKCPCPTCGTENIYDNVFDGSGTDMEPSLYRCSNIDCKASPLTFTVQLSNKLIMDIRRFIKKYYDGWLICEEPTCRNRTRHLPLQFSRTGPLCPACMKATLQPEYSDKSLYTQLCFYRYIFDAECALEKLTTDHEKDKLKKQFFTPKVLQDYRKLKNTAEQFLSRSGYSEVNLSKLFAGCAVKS

[8] = Dissociation constant, pKa of the compound; format: physicochemical
SK-MEL-2 [9] = assay: Antiproliferative activity against human SK-MEL-2 cells after 72 hrs by MTT assay in presence of 10% FBS; format: functional, cell-based; conditions: SK-MEL-2, 72 h
In short: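 HeLa and SK-MEL2 grown in DMEM, Jurkat in RPMI 1640, each with 10% FBS and penicillin-streptomycin, at 37 °C and 5% CO2. Adherent cells seeded at 2000/well and left to recover overnight; Jurkat seeded at 5000/well with no recovery. Compound added in DMSO (0.1% final), then 72 h incubation and MTT readout.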

[10] = Half life in RPMI media at 10 uM by HPLC analysis in presence of fetal bovine serum; format: ADME; conditions: cattle; in short: as §1
SK-MEL-2 [11] = assay: Antiproliferative activity against human SK-MEL-2 cells after 72 hrs by MTT assay in presence of 5% FBS; format: functional, cell-based; conditions: SK-MEL-2, 72 h
In short: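 SK-MEL2 grown with reduced serum (5% FBS) to slow proliferation. Compounds added in DMSO (0.1% final), followed by a 72 h MTT proliferation assay.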

CC(/C=C/C(C)=C/[C@@H]1Cc2nc(cs2)CCCCC(=O)O[C@@H](C)C/C(C)=C/C=C\C(=O)O1)=C\CN(C)C
selectivity ratio [1]: 5 | t1/2 [2]: 3.25 h | IC50 [3]: 1.97 nM | t1/2 [4]: 24 h | Ratio IC50 (SK-MEL-2 [5]): 2 | IC50 (HeLa): 4.5 nM | t1/2 [6]: 5.11 h | inhibition (Oryctolagus cuniculus): inactive | IC50 (HaCaT): 0.9 nM | IC50 [7]: 3000 nM | pKa [8]: 11 | IC50 (SK-MEL-2 [9]): 13 nM | t1/2 [10]: 12.5 h | IC50 (SK-MEL-2 [11]): 30 nM
